# From paper PMC5084670 (Cancer Science, 2016)
# Marks after values point to notes of the source that are not given here.
# Assay: Phase I dose-escalation study: safety, adverse events
# Assay type: in vivo, human
# Procedure, shortened: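 Oral test compound was given once daily in 28-day cycles after a 7-day single-dose run-in, in Japanese and Hong Kong/Taiwan groups escalated separately. Toxicity was graded by CTCAE v3.0 using laboratory tests, physical examination, vital signs, weight and periodic ECG. DLTs were grade 3–4 events over the run-in plus cycle 1. MTD was set by an adaptive Bayesian logistic regression model with overdose control.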
# [1] = group 1, 400 mg q.d. (n = 12), All grades
# [2] = group 1, 400 mg q.d. (n = 12), Grade 3
# [3] = group 1, 400 mg q.d. (n = 12), Grade 4
# [4] = group 1, 600 mg q.d. (n = 9), All grades
# [5] = group 1, 600 mg q.d. (n = 9), Grade 3
compound,measurement,setting,value
Cc1c(C(=O)Nc2ccc(N3C[C@@H](C)O[C@@H](C)C3)nc2)cccc1-c1ccc(OC(F)(F)F)cc1 [Sonidegib],Maximum CK level,a patient receiving 600 mg,40 400 IU/L
same,Myoglobin level at maximum CK level,a patient receiving 600 mg,5320 ng/mL
same,Deaths,both groups,no deaths were reported
same,Recommended dose (RD),"both groups, East Asian patients",400 mg q.d.
same,Changes in electrocardiogram parameters,during the course of treatment,No clinically significant changes
same,Recommended dose (RD),group 1 (Japanese),400 mg q.d.
same,Grade 3 /4 Creatine kinase elevation during all study period,"group 1 (Japanese), 400 mg qd, N = 12",2 (17) ^† n (%)
same,Grade 3 /4 Creatine kinase elevation during all study period,"group 1 (Japanese), 600 mg qd, N = 9",5 (56) ^† n (%)
same,Grade 3 /4 Creatine kinase elevation during all study period,"group 1 (Japanese), All patients, N = 21",7 (33) n (%)
same,DLT in cycle 1 (creatine kinase elevation),"group 1, 400 mg",single DLT
same,Alopecia (drug-related adverse event),[1],2 (17) n (%)
same,Blood creatine kinase increased (drug-related adverse event),[1],2 (17) n (%)
same,Decreased level of consciousness (drug-related adverse event),[1],0 (0) n (%)
same,Dysgeusia (drug-related adverse event),[1],1 (8) n (%)
same,Fatigue (drug-related adverse event),[1],2 (17) n (%)
same,Hepatic function abnormal (drug-related adverse event),[1],2 (17) n (%)
same,Hyperglycemia (drug-related adverse event),[1],0 (0) n (%)
same,Lymphopenia (drug-related adverse event),[1],0 (0) n (%)
same,Muscle spasms (drug-related adverse event),[1],1 (8) n (%)
same,Muscle weakness (drug-related adverse event),[1],0 (0) n (%)
same,Myalgia (drug-related adverse event),[1],2 (17) n (%)
same,Myoglobin blood increased (drug-related adverse event),[1],0 (0) n (%)
same,Nausea (drug-related adverse event),[1],1 (8) n (%)
same,Rhabdomyolysis (drug-related adverse event),[1],1 (8) n (%)
same,Alopecia (drug-related adverse event),[2],0 (0) n (%)
same,Blood creatine kinase increased (drug-related adverse event),[2],1 (8) n (%)
same,Decreased level of consciousness (drug-related adverse event),[2],0 (0) n (%)
same,Dysgeusia (drug-related adverse event),[2],0 (0) n (%)
same,Fatigue (drug-related adverse event),[2],0 (0) n (%)
same,Hepatic function abnormal (drug-related adverse event),[2],1 (8) n (%)
same,Hyperglycemia (drug-related adverse event),[2],0 (0) n (%)
same,Lymphopenia (drug-related adverse event),[2],0 (0) n (%)
same,Muscle spasms (drug-related adverse event),[2],0 (0) n (%)
same,Muscle weakness (drug-related adverse event),[2],0 (0) n (%)
same,Myalgia (drug-related adverse event),[2],0 (0) n (%)
same,Myoglobin blood increased (drug-related adverse event),[2],0 (0) n (%)
same,Nausea (drug-related adverse event),[2],0 (0) n (%)
same,Rhabdomyolysis (drug-related adverse event),[2],0 (0) n (%)
same,Alopecia (drug-related adverse event),[3],0 (0) n (%)
same,Blood creatine kinase increased (drug-related adverse event),[3],0 (0) n (%)
same,Decreased level of consciousness (drug-related adverse event),[3],0 (0) n (%)
same,Dysgeusia (drug-related adverse event),[3],0 (0) n (%)
same,Fatigue (drug-related adverse event),[3],0 (0) n (%)
same,Hepatic function abnormal (drug-related adverse event),[3],0 (0) n (%)
same,Hyperglycemia (drug-related adverse event),[3],0 (0) n (%)
same,Lymphopenia (drug-related adverse event),[3],0 (0) n (%)
same,Muscle spasms (drug-related adverse event),[3],0 (0) n (%)
same,Muscle weakness (drug-related adverse event),[3],0 (0) n (%)
same,Myalgia (drug-related adverse event),[3],0 (0) n (%)
same,Myoglobin blood increased (drug-related adverse event),[3],0 (0) n (%)
same,Nausea (drug-related adverse event),[3],0 (0) n (%)
same,Rhabdomyolysis (drug-related adverse event),[3],1 (8) n (%)
same,Additional patients with grade 3 or 4 CK elevation after cycle 1,"group 1, 600 mg",four
same,DLT in cycle 1 (creatine kinase elevation),"group 1, 600 mg",single DLT
same,Alopecia (drug-related adverse event),[4],2 (22) n (%)
same,Blood creatine kinase increased (drug-related adverse event),[4],5 (56) n (%)
same,Decreased level of consciousness (drug-related adverse event),[4],1 (11) n (%)
same,Dysgeusia (drug-related adverse event),[4],2 (22) n (%)
same,Fatigue (drug-related adverse event),[4],2 (22) n (%)
same,Hepatic function abnormal (drug-related adverse event),[4],3 (33) n (%)
same,Hyperglycemia (drug-related adverse event),[4],1 (11) n (%)
same,Lymphopenia (drug-related adverse event),[4],1 (11) n (%)
same,Muscle spasms (drug-related adverse event),[4],1 (11) n (%)
same,Muscle weakness (drug-related adverse event),[4],1 (11) n (%)
same,Myalgia (drug-related adverse event),[4],4 (44) n (%)
same,Myoglobin blood increased (drug-related adverse event),[4],1 (11) n (%)
same,Nausea (drug-related adverse event),[4],2 (22) n (%)
same,Rhabdomyolysis (drug-related adverse event),[4],1 (11) n (%)
same,Alopecia (drug-related adverse event),[5],0 (0) n (%)
same,Blood creatine kinase increased (drug-related adverse event),[5],2 (22) n (%)
same,Decreased level of consciousness (drug-related adverse event),[5],0 (0) n (%)
same,Dysgeusia (drug-related adverse event),[5],0 (0) n (%)
same,Fatigue (drug-related adverse event),[5],0 (0) n (%)
same,Hepatic function abnormal (drug-related adverse event),[5],1 (11) n (%)
same,Hyperglycemia (drug-related adverse event),[5],1 (11) n (%)
